Reference: BindingDB's records for doi:10.1021/jm950541c (Georgia Institute of Technology, 1996)

The molecules below were run against T1, Calpain-2 catalytic subunit (Homo sapiens, UniProt P17655) (assay: Compound was evaluated for the inhibition of Cysteine protease Calpain 2).
T1 sequence (P17655 whole entry): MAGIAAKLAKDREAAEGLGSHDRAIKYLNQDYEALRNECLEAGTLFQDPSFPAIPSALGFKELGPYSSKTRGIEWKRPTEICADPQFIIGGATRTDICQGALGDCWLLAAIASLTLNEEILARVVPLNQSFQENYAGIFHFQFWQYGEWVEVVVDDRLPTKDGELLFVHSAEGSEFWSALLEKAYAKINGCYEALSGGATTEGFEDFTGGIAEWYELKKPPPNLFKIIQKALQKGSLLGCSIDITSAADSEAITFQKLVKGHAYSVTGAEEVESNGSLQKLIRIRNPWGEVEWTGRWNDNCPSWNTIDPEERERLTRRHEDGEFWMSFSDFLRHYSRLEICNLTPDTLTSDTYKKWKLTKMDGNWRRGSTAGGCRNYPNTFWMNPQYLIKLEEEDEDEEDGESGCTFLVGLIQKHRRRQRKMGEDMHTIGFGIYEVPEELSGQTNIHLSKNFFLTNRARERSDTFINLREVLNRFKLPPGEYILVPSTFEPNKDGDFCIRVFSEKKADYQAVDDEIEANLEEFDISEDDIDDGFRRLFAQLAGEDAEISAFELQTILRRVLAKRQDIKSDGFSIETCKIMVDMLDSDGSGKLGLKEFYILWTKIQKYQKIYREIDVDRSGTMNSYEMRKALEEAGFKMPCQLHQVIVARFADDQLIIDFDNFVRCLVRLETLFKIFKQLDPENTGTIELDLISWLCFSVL
Method in brief: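 Calpain assay in 25 mM Tris, pH 8.0, with 10 mM CaCl₂ and 5% DMSO. Suc-Leu-AMC hydrolysis was read as initial velocity (t = 30-60 s) after a 30 s delay, at room temperature. Five or more inhibitor concentrations (not above 2 × K_obs) were used at two fixed substrate levels. Ki came from Dixon plots (1/v vs I) averaged over triplicates.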

Q: How did the Ki turn out when `CC(C)CC(NC(=O)OCc1ccccc1)C(=O)NC(Cc1ccccc1)C(=O)C(=O)NCC(O)c1c(F)c(F)c(F)c(F)c1F` (stereo not drawn) [{1-[1-Benzyl-2-(2-hydroxy-2-pentafluorophenyl-ethylcarbamoyl)-2-oxo-ethylcarbamoyl]-3-methyl-butyl}-carbamic acid benzyl ester] was run?
A: 0.35 µM

Q: How did the Ki turn out when `CC(C)CC(NC(=O)OCc1ccccc1)C(=O)NC(Cc1ccccc1)C(=O)C(=O)NCC(O)c1ccccc1` (stereo not drawn) [{1-[1-Benzyl-2-(2-hydroxy-2-phenyl-ethylcarbamoyl)-2-oxo-ethylcarbamoyl]-3-methyl-butyl}-carbamic acid benzyl ester] was run?
A: 0.05 µM

Q: For `CC(C)CC(NC(=O)OCc1ccccc1)C(=O)NC(Cc1ccccc1)C(=O)C(=O)NCCCN1CCOCC1` (stereo not drawn) [{1-[1-Benzyl-2-(3-morpholin-4-yl-propylcarbamoyl)-2-oxo-ethylcarbamoyl]-3-methyl-butyl}-carbamic acid benzyl ester], which Ki is on record?
A: 0.33 µM

Q: `CCC(NC(=O)C(CC(C)C)NC(=O)OCc1ccccc1)C(=O)C(=O)NCc1nc2c(c(=O)n(C)c(=O)n2C)n1C` (stereo not drawn) [{3-Methyl-1-[1-(1,3,7-trimethyl-2,6-dioxo-2,3,6,7-tetrahydro-1H-purin-8-ylmethyl)-aminooxalyl]-propylcarbamoyl}-butyl)-carbamic acid benzyl ester] was tested. Which Ki did it give?
A: 4.6 µM

Q: How did the Ki turn out when `CCC(NC(=O)C(CC(C)C)NC(=O)OCc1ccccc1)C(=O)C(=O)NCCc1ccccn1` (stereo not drawn) [{3-Methyl-1-[1-(2-pyridin-2-yl-ethylaminooxalyl)-propylcarbamoyl]-butyl}-carbamic acid benzyl ester] was run?
A: 0.47 µM

Q: Which Ki does the source give for `CCCC(NC(=O)C(CC(C)C)NC(=O)OCc1ccccc1)C(=O)C(=O)NCCCN1CCOCC1` (stereo not drawn) [{3-Methyl-1-[1-(3-morpholin-4-yl-propylaminooxalyl)-butylcarbamoyl]-butyl}-carbamic acid benzyl ester] here?
A: 0.1 µM

Q: `CCC(NC(=O)C(CC(C)C)NC(=O)OCc1ccccc1)C(=O)C(=O)NCc1ccccn1` (stereo not drawn) [{3-Methyl-1-[1-(pyridin-2-ylmethyl)-aminooxalyl]-propylcarbamoyl}-butyl)-carbamic acid benzyl ester] was tested. Which Ki did it give?
A: 0.017 µM

Q: How did the Ki turn out when `CCC(NC(=O)C(CC(C)C)NC(=O)OCc1ccccc1)C(=O)C(=O)NCc1ccncc1` (stereo not drawn) [{3-Methyl-1-[1-(pyridin-4-ylmethyl)-aminooxalyl]-propylcarbamoyl}-butyl)-carbamic acid benzyl ester] was run?
A: 0.11 µM
